In brackets after ≈: the same amount, converted by molar mass.
How the values were obtained:
Acinetobacter baumannii [1] = assay: Antibacterial activity against Acinetobacter baumannii A892 assessed as mutant prevention concentration after overnight incubation; format: functional
Escherichia coli [2] = assay: Antibacterial activity against beta-lactamase-positive ESBL-positive Escherichia coli E458 assessed as mutant prevention concentration after overnight incubation; format: functional
Procedure, shortened: (§1)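 Overnight growth on blood trypticase soy agar (35°C, air) was resuspended in 0.9% saline and counted on drug-free Mueller-Hinton agar. […] Colonies were retested by agar dilution to confirm mutants. MPC was the lowest concentration preventing resistant-mutant growth.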

Escherichia coli [3] = assay: Antibacterial activity against beta-lactamase-positive ESBL-negative Escherichia coli E483 assessed as mutant prevention concentration after overnight incubation; format: functional; procedure, shortened: as §1
Pseudomonas aeruginosa [4] = assay: Antibacterial activity against Pseudomonas aeruginosa P373 incubated up to 7 days by agar dilution method; format: functional; conditions: P373, 168 h
Klebsiella pneumoniae [5] = assay: Ratio of mutant prevention concentration to minimum Inhibitory concentration for beta-lactamase-negative Klebsiella pneumoniae E359; format: functional
Klebsiella pneumoniae [6] = assay: Ratio of mutant prevention concentration to minimum Inhibitory concentration for beta-lactamase-negative Klebsiella pneumoniae E420; format: functional
Pseudomonas aeruginosa [7] = assay: Antibacterial activity against Pseudomonas aeruginosa P353 incubated up to 7 days by agar dilution method; format: functional; conditions: P353, 168 h
Acinetobacter baumannii [8] = assay: Antibacterial activity against Acinetobacter baumannii A885 incubated up to 7 days by agar dilution method; format: functional; conditions: A885, 168 h
Escherichia coli [9] = assay: Ratio of mutant prevention concentration to minimum Inhibitory concentration for beta-lactamase-positive ESBL-positive Escherichia coli E450; format: functional
Pseudomonas aeruginosa [10] = assay: Antibacterial activity against Pseudomonas aeruginosa P369 incubated up to 7 days by agar dilution method; format: functional; conditions: P369, 168 h
Escherichia coli [11] = assay: Antibacterial activity against beta-lactamase-positive ESBL-negative Escherichia coli E430 incubated up to 7 days by agar dilution method; format: functional; conditions: E430, 168 h
Procedure, shortened: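 MIC by CLSI agar dilution, with quality-control strains in each run. Beta-lactamase status was set by 30 μg cefazolin Kirby-Bauer disk diffusion. ESBL status was set by cefotaxime and ceftazidime disks (30 μg) with and without clavulanic acid (10 μg).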

Klebsiella pneumoniae [12] = assay: Ratio of mutant prevention concentration to minimum Inhibitory concentration for beta-lactamase-negative Klebsiella pneumoniae E362; format: functional
Pseudomonas aeruginosa [13] = assay: Antibacterial activity against Pseudomonas aeruginosa P340 incubated up to 7 days by agar dilution method; format: functional; conditions: P340, 168 h
Pseudomonas aeruginosa [14] = assay: Antibacterial activity against Pseudomonas aeruginosa P322 incubated up to 7 days by agar dilution method; format: functional; conditions: P322, 168 h
Pseudomonas aeruginosa [15] = assay: Antibacterial activity against Pseudomonas aeruginosa P376 incubated up to 7 days by agar dilution method; format: functional; conditions: P376, 168 h
Escherichia coli [16] = assay: Ratio of mutant prevention concentration to minimum Inhibitory concentration for beta-lactamase-negative Escherichia coli E348; format: functional
Escherichia coli [17] = assay: Ratio of mutant prevention concentration to minimum Inhibitory concentration for beta-lactamase-positive ESBL-positive Escherichia coli E456; format: functional
Pseudomonas aeruginosa [18] = assay: Antibacterial activity against Pseudomonas aeruginosa P326 incubated up to 7 days by agar dilution method; format: functional; conditions: P326, 168 h
Acinetobacter baumannii [19] = assay: Antibacterial activity against Acinetobacter baumannii A898 incubated for 24 hrs by agar dilution method; conditions: A898, 24 h
Acinetobacter baumannii [20] = assay: Antibacterial activity against Acinetobacter baumannii A903 incubated up to 7 days by agar dilution method; format: functional; conditions: A903, 168 h
Acinetobacter baumannii [21] = assay: Antibacterial activity against Acinetobacter baumannii A928 incubated for 24 h by agar dilution method; conditions: A928, 24 h
Pseudomonas aeruginosa [22] = assay: Antibacterial activity against Pseudomonas aeruginosa P352 incubated up to 7 days by agar dilution method; format: functional; conditions: P352, 168 h
Escherichia coli [23] = assay: Ratio of mutant prevention concentration to minimum Inhibitory concentration for beta-lactamase-negative Escherichia coli E346; format: functional
Pseudomonas aeruginosa [24] = assay: Antibacterial activity against Pseudomonas aeruginosa P341 incubated up to 7 days by agar dilution method; format: functional; conditions: P341, 168 h
Acinetobacter baumannii [25] = assay: Antibacterial activity against Acinetobacter baumannii A912 incubated for 24 h by agar dilution method; conditions: A912, 24 h
Acinetobacter baumannii [26] = assay: Antibacterial activity against Acinetobacter baumannii A931 incubated for 24 hrs by agar dilution method; conditions: A931, 24 h
Pseudomonas aeruginosa [27] = assay: Antibacterial activity against Pseudomonas aeruginosa P338 incubated up to 7 days by agar dilution method; format: functional; conditions: P338, 168 h
Acinetobacter baumannii [28] = assay: Antibacterial activity against Acinetobacter baumannii A901 incubated up to 7 days by agar dilution method; format: functional; conditions: A901, 168 h
Pseudomonas aeruginosa [29] = assay: Antibacterial activity against Pseudomonas aeruginosa P365 incubated up to 7 days by agar dilution method; format: functional; conditions: P365, 168 h
Pseudomonas aeruginosa [30] = assay: Antibacterial activity against Pseudomonas aeruginosa P370 incubated up to 7 days by agar dilution method; format: functional; conditions: P370, 168 h
Acinetobacter baumannii [31] = assay: Antibacterial activity against Acinetobacter baumannii A865 incubated for 24 h by agar dilution method; conditions: A865, 24 h
Klebsiella pneumoniae [32] = assay: Ratio of mutant prevention concentration to minimum Inhibitory concentration for beta-lactamase-negative Klebsiella pneumoniae E358; format: functional
Escherichia coli [33] = assay: Ratio of mutant prevention concentration to minimum Inhibitory concentration for beta-lactamase-positive ESBL-negative Escherichia coli E483; format: functional
Acinetobacter baumannii [34] = assay: Antibacterial activity against Acinetobacter baumannii A851 incubated for 24 h by agar dilution method; conditions: A851, 24 h
Acinetobacter baumannii [35] = assay: Antibacterial activity against Acinetobacter baumannii A908 incubated for 24 h by agar dilution method; conditions: A908, 24 h
Acinetobacter baumannii [36] = assay: Antibacterial activity against Acinetobacter baumannii A892 incubated for 24 h by agar dilution method; conditions: A892, 24 h
Klebsiella pneumoniae [37] = assay: Ratio of mutant prevention concentration to minimum Inhibitory concentration for beta-lactamase-positive ESBL-negative Klebsiella pneumoniae E480; format: functional
Klebsiella pneumoniae [38] = assay: Ratio of mutant prevention concentration to minimum Inhibitory concentration for beta-lactamase-positive ESBL-negative Klebsiella pneumoniae E511; format: functional
Klebsiella pneumoniae [39] = assay: Ratio of mutant prevention concentration to minimum Inhibitory concentration for beta-lactamase-positive ESBL-positive Klebsiella pneumoniae E457; format: functional
Acinetobacter baumannii [40] = assay: Antibacterial activity against Acinetobacter baumannii A897 incubated up to 7 days by agar dilution method; format: functional; conditions: A897, 168 h
Escherichia coli [41] = assay: Ratio of mutant prevention concentration to minimum Inhibitory concentration for beta-lactamase-positive ESBL-positive Escherichia coli E452; format: functional
Escherichia coli [42] = assay: Ratio of mutant prevention concentration to minimum Inhibitory concentration for beta-lactamase-positive ESBL-positive Escherichia coli E458; format: functional
Klebsiella pneumoniae [43] = assay: Ratio of mutant prevention concentration to minimum Inhibitory concentration for beta-lactamase-positive ESBL-negative Klebsiella pneumoniae E472; format: functional
Escherichia coli [44] = assay: Antibacterial activity against beta-lactamase-negative Escherichia coli E408 incubated up to 7 days by agar dilution method; format: functional; conditions: E408, 168 h

C[C@@H](O)[C@H]1C(=O)N2C(C(=O)O)=C(SCCNC=N)C[C@H]12 [IMIPENEM ANHYDROUS]
MPC (Acinetobacter baumannii [1]): 64 µg/mL
MPC (Escherichia coli [2]): 0.5 µg/mL
MPC (Escherichia coli [3]): 4 µg/mL

C[C@@H](O)[C@H]1C(=O)N2C(C(=O)O)=C(S[C@@H]3CN[C@H](CNS(N)(=O)=O)C3)[C@H](C)[C@H]12 [DORIPENEM]
MIC (Pseudomonas aeruginosa [4]): 0.5 µg/mL (≈ 1.19 µM)
Ratio (Klebsiella pneumoniae [5]): 2
MPC (Acinetobacter baumannii [1]): 64 µg/mL
Ratio (Klebsiella pneumoniae [6]): 1
MIC (Pseudomonas aeruginosa [7]): 0.5 µg/mL (≈ 1.19 µM)
MIC (Acinetobacter baumannii [8]): 4 µg/mL (≈ 9.51 µM)
Ratio (Escherichia coli [9]): 4
MIC (Pseudomonas aeruginosa [10]): 0.25 µg/mL (≈ 0.595 µM)
MIC (Escherichia coli [11]): 0.03 µg/mL (≈ 0.0713 µM)
Ratio (Klebsiella pneumoniae [12]): 2
MIC (Pseudomonas aeruginosa [13]): 0.125 µg/mL (≈ 0.297 µM)
MIC (Pseudomonas aeruginosa [14]): 0.5 µg/mL (≈ 1.19 µM)
MPC (Escherichia coli [2]): 0.06 µg/mL
MIC (Pseudomonas aeruginosa [15]): 0.5 µg/mL (≈ 1.19 µM)
Ratio (Escherichia coli [16]): 2
Ratio (Escherichia coli [17]): 8
MIC (Pseudomonas aeruginosa [18]): 4 µg/mL (≈ 9.51 µM)
MPC (Escherichia coli [3]): 2 µg/mL
MIC (Acinetobacter baumannii [19]): 2 µg/mL (≈ 4.76 µM)
MIC (Acinetobacter baumannii [20]): 1 µg/mL (≈ 2.38 µM)
MIC (Acinetobacter baumannii [21]): 0.5 µg/mL (≈ 1.19 µM)
MIC (Pseudomonas aeruginosa [22]): 1 µg/mL (≈ 2.38 µM)
Ratio (Escherichia coli [23]): 2
MIC (Pseudomonas aeruginosa [24]): 0.5 µg/mL (≈ 1.19 µM)
MIC (Acinetobacter baumannii [25]): 4 µg/mL (≈ 9.51 µM)
MIC (Acinetobacter baumannii [26]): 1 µg/mL (≈ 2.38 µM)
MIC (Pseudomonas aeruginosa [27]): 0.25 µg/mL (≈ 0.595 µM)
MIC (Acinetobacter baumannii [28]): 4 µg/mL (≈ 9.51 µM)
MIC (Pseudomonas aeruginosa [29]): 0.5 µg/mL (≈ 1.19 µM)
MIC (Pseudomonas aeruginosa [30]): 0.25 µg/mL (≈ 0.595 µM)
MIC (Acinetobacter baumannii [31]): 8 µg/mL (≈ 19 µM)
Ratio (Klebsiella pneumoniae [32]): 2
Ratio (Escherichia coli [33]): 8
MIC (Acinetobacter baumannii [34]): 4 µg/mL (≈ 9.51 µM)
MIC (Acinetobacter baumannii [35]): 0.5 µg/mL (≈ 1.19 µM)
MIC (Acinetobacter baumannii [36]): 4 µg/mL (≈ 9.51 µM)
Ratio (Klebsiella pneumoniae [37]): 4
Ratio (Klebsiella pneumoniae [38]): >16
Ratio (Klebsiella pneumoniae [39]): 2
MIC (Acinetobacter baumannii [40]): 0.5 µg/mL (≈ 1.19 µM)
Ratio (Escherichia coli [41]): 4
Ratio (Escherichia coli [42]): 2
Ratio (Klebsiella pneumoniae [43]): >16
MIC (Escherichia coli [44]): 0.03 µg/mL (≈ 0.0713 µM)

C[C@@H](O)[C@H]1C(=O)N2C(C(=O)O)=C(S[C@@H]3CN[C@H](C(=O)N(C)C)C3)[C@H](C)[C@H]12 [MEROPENEM]
MIC (Pseudomonas aeruginosa [4]): 0.5 µg/mL (≈ 1.3 µM)
MIC (Pseudomonas aeruginosa [7]): 2 µg/mL (≈ 5.22 µM)
MIC (Acinetobacter baumannii [8]): 2 µg/mL (≈ 5.22 µM)
MIC (Pseudomonas aeruginosa [10]): 0.5 µg/mL (≈ 1.3 µM)
MIC (Escherichia coli [11]): 0.03 µg/mL (≈ 0.0782 µM)
MIC (Pseudomonas aeruginosa [13]): 0.25 µg/mL (≈ 0.652 µM)
MIC (Pseudomonas aeruginosa [14]): 2 µg/mL (≈ 5.22 µM)
MPC (Escherichia coli [2]): 0.125 µg/mL
MIC (Pseudomonas aeruginosa [15]): 1 µg/mL (≈ 2.61 µM)
MIC (Pseudomonas aeruginosa [18]): 8 µg/mL (≈ 20.9 µM)
MPC (Escherichia coli [3]): 4 µg/mL
MIC (Acinetobacter baumannii [19]): 2 µg/mL (≈ 5.22 µM)
MIC (Acinetobacter baumannii [20]): 2 µg/mL (≈ 5.22 µM)
MIC (Acinetobacter baumannii [21]): 1 µg/mL (≈ 2.61 µM)
MIC (Pseudomonas aeruginosa [22]): 2 µg/mL (≈ 5.22 µM)
MIC (Pseudomonas aeruginosa [24]): 0.5 µg/mL (≈ 1.3 µM)
MIC (Acinetobacter baumannii [25]): 2 µg/mL (≈ 5.22 µM)
MIC (Acinetobacter baumannii [26]): 1 µg/mL (≈ 2.61 µM)
MIC (Pseudomonas aeruginosa [27]): 0.25 µg/mL (≈ 0.652 µM)
MIC (Acinetobacter baumannii [28]): 2 µg/mL (≈ 5.22 µM)
MIC (Pseudomonas aeruginosa [29]): 1 µg/mL (≈ 2.61 µM)
MIC (Pseudomonas aeruginosa [30]): 0.25 µg/mL (≈ 0.652 µM)
MIC (Acinetobacter baumannii [31]): 8 µg/mL (≈ 20.9 µM)
MIC (Acinetobacter baumannii [34]): 4 µg/mL (≈ 10.4 µM)
MIC (Acinetobacter baumannii [35]): 1 µg/mL (≈ 2.61 µM)
MIC (Acinetobacter baumannii [36]): 8 µg/mL (≈ 20.9 µM)
MIC (Acinetobacter baumannii [40]): 0.5 µg/mL (≈ 1.3 µM)

C[C@@H](O)[C@H]1C(=O)N2C(C(=O)O)=C(S[C@@H]3CN[C@H](C(=O)Nc4cccc(C(=O)O)c4)C3)[C@H](C)[C@H]12
Ratio (Klebsiella pneumoniae [5]): 2
Ratio (Klebsiella pneumoniae [6]): 4
Ratio (Escherichia coli [9]): >16
MIC (Escherichia coli [11]): 0.06 µg/mL (≈ 0.126 µM)
Ratio (Klebsiella pneumoniae [12]): 4
MPC (Escherichia coli [2]): 0.5 µg/mL
Ratio (Escherichia coli [16]): 4
Ratio (Escherichia coli [17]): 16
MPC (Escherichia coli [3]): 64 µg/mL
Ratio (Escherichia coli [23]): 4
Ratio (Klebsiella pneumoniae [32]): 4
Ratio (Escherichia coli [33]): 16
Ratio (Klebsiella pneumoniae [37]): 4
Ratio (Klebsiella pneumoniae [38]): 8
Ratio (Klebsiella pneumoniae [39]): 4
Ratio (Escherichia coli [41]): 8
Ratio (Escherichia coli [42]): 16
Ratio (Klebsiella pneumoniae [43]): 8
MIC (Escherichia coli [44]): 0.016 µg/mL (≈ 0.0336 µM)
